# Reference: ChEMBL document CHEMBL2440039, “Synthesis and pharmacological evaluation of novel N-aryl-3,4-dihydro-1'H-spiro[chromene-2,4'-piperidine]-1'-carboxamides as TRPM8 antagonists” (Bioorg Med Chem, 2013)
# Experiments:
# [1] = target: T1, Transient receptor potential cation channel subfamily M member 8 (Homo sapiens, UniProt Q7Z2W7); experiment: Antagonist activity at human TRPM8 expressed in CHO cells assessed as inhibition of icilin-induced 45Ca2+ uptake incubated for 10 mins prior to icilin-challenge measured after 4 mins by liquid scintillation counting analysis; format: cell-based
# Method in brief: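 CHO cells stably expressing human TRPM8 in DMEM F-12 with 10% FBS and G418, seeded overnight. Assay buffer is DMEM F12 with 0.1% BSA and 1.8 mM CaCl2, run at 25 °C. Compound added 10 min before 45Ca2+ (5 µCi/mL final) and icilin. Wash after 4 min, lyse, count cpm. IC50 from six-point curves by nonlinear regression, at least two independent experiments.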
# [2] = target: Transient receptor potential cation channel subfamily A member 1 (Homo sapiens) (UniProt O75762); experiment: Antagonist activity at human TRPA1 expressed in CHO cells assessed as inhibition of allyl isothiocyanate-induced 45Ca2+ uptake at 1 uM incubated for 10 mins prior to allyl isothiocyanate-challenge measured after 2 to 5 mins by liquid scintillation counting analysis; format: cell-based
# Method in brief: (§1)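 CHO cells stably expressing human TRPA1, TRPV1, TRPV3 or TRPV4. Temperature 30 °C for TRPV1, 32 °C for TRPV3, 25 °C for TRPV4 and TRPA1. Compound preincubated 10 min, then 45Ca2+ (5 µCi/mL final) and agonist added. Wash after 2–5 min, lyse, scintillation count. TRPV1 IC50 from six-point curves in at least two experiments. TRPA1, TRPV3 and TRPV4 run in duplicate as % inhibition at 1.0 µM.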
# [3] = target: Transient receptor potential cation channel subfamily V member 4 (Homo sapiens) (UniProt Q9HBA0); experiment: Antagonist activity at human TRPV4 expressed in CHO cells assessed as inhibition of 4alphaPDD-induced 45Ca2+ uptake at 1 uM incubated for 10 mins prior to 4alphaPDD-challenge measured after 2 to 5 mins by liquid scintillation counting analysis; format: cell-based; method in brief: as §1
# [4] = target: T2, Transient receptor potential cation channel subfamily V member 3 (Homo sapiens) (UniProt Q8NET8); experiment: Antagonist activity at human TRPV3 expressed in CHO cells assessed as inhibition of 2APB-induced 45Ca2+ uptake at 1 uM incubated for 10 mins prior to 2APB-challenge measured after 2 to 5 mins by liquid scintillation counting analysis; format: cell-based; method in brief: as §1
# T2 sequence (whole entry): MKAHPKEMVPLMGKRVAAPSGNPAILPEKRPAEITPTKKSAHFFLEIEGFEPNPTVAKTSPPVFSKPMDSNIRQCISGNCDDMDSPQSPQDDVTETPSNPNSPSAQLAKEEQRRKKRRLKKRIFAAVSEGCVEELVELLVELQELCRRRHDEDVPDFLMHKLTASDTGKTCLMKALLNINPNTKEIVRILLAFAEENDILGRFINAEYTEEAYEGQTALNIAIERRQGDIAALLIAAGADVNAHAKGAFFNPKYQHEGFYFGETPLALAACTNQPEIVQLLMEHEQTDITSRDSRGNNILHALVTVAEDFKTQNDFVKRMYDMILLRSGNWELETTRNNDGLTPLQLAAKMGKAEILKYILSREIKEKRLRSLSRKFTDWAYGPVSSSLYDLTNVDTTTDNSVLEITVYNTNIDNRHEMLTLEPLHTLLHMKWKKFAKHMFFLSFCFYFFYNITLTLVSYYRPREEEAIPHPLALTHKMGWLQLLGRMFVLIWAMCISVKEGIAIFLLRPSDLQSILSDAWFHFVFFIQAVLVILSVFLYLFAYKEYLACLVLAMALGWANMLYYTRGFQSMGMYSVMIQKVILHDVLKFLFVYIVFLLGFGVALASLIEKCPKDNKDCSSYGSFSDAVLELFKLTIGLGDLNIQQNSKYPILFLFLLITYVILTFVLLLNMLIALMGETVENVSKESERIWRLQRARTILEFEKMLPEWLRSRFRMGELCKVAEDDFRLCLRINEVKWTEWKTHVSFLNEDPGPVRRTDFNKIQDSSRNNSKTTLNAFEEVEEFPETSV
# [5] = target: T3, Transient receptor potential cation channel subfamily V member 1 (Homo sapiens, UniProt Q8NER1); experiment: Antagonist activity at human TRPV1 expressed in CHO cells assessed as inhibition of capsaicin-induced 45Ca2+ uptake incubated for 10 mins prior to capsaicin-challenge measured after 2 to 5 mins by liquid scintillation counting analysis; format: cell-based; method in brief: as §1
# [6] = target: T3, Transient receptor potential cation channel subfamily V member 1; experiment: Inhibition of TRPV1 (unknown origin)
# Method in brief: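 CHO cells stably expressing human TRPV1, kept in DMEM F-12 with 10% FBS and G418. Cells were pretreated with compound for 10 min at 30 °C, then given 45Ca2+ (5 µCi/mL final) and capsaicin as agonist for 2–5 min. After washing and lysis, radioactivity was counted. IC50 came from six-point concentration–response curves in at least two independent experiments.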
# [7] = target: T1, Transient receptor potential cation channel subfamily M member 8; experiment: Inhibition of TRPM8 (unknown origin)
# [8] = test system: Rattus norvegicus; experiment: Inhibition of acetone spray-induced cold allodynia in Sprague-Dawley rat chronic constriction injury model at 10 mg/kg, ip after 3 hrs; format: functional; conditions: route intraperitoneal
# [9] = test system: Rattus norvegicus; experiment: Inhibition of acetone spray-induced cold allodynia in Sprague-Dawley rat chronic constriction injury model at 10 mg/kg, ip after 2 hrs; format: functional; conditions: route intraperitoneal
# [10] = test system: Rattus norvegicus; experiment: Inhibition of acetone spray-induced cold allodynia in Sprague-Dawley rat chronic constriction injury model at 10 mg/kg, ip after 1 hr; format: functional; conditions: route intraperitoneal
# [11] = test system: Rattus norvegicus; experiment: Inhibition of acetone spray-induced cold allodynia in Sprague-Dawley rat chronic constriction injury model at 10 mg/kg, ip after 0.5 hrs; format: functional; conditions: route intraperitoneal
# T3 sequence (Q8NER1 whole entry): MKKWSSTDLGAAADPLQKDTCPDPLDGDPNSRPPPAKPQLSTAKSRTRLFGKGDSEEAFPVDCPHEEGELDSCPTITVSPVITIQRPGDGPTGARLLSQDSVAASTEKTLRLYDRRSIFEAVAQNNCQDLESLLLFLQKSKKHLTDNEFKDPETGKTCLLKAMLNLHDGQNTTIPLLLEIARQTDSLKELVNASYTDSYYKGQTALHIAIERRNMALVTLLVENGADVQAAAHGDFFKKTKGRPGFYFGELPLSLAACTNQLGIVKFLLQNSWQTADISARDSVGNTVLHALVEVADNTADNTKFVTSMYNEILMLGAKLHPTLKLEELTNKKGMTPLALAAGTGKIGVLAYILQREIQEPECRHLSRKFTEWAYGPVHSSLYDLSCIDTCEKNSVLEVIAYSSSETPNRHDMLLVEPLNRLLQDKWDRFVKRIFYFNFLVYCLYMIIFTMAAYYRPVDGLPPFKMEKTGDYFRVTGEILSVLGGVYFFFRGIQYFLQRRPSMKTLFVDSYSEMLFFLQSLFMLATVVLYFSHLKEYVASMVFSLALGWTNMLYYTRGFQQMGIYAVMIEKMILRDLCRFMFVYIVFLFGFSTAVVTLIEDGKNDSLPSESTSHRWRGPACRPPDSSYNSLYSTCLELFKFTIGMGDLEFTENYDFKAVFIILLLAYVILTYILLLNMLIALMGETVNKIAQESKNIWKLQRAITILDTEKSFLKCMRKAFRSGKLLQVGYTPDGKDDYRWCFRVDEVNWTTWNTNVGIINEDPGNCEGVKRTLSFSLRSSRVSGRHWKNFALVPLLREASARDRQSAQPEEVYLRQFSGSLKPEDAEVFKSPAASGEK
# T1 sequence (Q7Z2W7 whole entry): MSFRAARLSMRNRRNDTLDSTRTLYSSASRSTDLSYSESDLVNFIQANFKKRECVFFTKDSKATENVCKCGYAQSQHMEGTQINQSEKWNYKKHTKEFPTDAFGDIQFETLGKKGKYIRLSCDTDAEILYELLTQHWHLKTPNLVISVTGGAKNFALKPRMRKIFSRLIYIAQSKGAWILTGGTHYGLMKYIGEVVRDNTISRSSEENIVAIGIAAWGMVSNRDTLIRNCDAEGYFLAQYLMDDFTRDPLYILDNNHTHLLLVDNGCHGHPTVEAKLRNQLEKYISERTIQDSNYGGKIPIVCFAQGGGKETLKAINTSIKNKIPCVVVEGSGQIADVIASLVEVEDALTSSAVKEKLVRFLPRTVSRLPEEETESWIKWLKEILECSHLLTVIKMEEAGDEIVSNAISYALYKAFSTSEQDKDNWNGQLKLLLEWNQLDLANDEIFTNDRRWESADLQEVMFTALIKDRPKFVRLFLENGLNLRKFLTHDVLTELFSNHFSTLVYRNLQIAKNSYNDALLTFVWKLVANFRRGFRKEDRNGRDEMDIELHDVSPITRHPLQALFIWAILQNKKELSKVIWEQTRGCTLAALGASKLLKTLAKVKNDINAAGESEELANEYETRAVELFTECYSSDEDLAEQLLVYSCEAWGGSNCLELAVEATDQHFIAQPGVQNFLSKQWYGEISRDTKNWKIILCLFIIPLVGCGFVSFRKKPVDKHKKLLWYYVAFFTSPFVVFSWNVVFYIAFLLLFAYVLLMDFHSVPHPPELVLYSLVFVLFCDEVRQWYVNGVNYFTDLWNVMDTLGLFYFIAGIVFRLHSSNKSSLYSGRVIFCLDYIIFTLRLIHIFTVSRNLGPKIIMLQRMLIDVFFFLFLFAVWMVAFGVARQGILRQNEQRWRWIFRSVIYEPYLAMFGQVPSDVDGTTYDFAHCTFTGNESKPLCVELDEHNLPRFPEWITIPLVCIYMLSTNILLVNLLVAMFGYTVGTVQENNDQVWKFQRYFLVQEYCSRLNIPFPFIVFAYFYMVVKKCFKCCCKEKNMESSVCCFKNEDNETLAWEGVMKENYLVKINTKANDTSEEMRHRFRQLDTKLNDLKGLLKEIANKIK
# Transient receptor potential cation channel subfamily V member 4 (Homo sapiens), sequence (Q9HBA0 whole entry): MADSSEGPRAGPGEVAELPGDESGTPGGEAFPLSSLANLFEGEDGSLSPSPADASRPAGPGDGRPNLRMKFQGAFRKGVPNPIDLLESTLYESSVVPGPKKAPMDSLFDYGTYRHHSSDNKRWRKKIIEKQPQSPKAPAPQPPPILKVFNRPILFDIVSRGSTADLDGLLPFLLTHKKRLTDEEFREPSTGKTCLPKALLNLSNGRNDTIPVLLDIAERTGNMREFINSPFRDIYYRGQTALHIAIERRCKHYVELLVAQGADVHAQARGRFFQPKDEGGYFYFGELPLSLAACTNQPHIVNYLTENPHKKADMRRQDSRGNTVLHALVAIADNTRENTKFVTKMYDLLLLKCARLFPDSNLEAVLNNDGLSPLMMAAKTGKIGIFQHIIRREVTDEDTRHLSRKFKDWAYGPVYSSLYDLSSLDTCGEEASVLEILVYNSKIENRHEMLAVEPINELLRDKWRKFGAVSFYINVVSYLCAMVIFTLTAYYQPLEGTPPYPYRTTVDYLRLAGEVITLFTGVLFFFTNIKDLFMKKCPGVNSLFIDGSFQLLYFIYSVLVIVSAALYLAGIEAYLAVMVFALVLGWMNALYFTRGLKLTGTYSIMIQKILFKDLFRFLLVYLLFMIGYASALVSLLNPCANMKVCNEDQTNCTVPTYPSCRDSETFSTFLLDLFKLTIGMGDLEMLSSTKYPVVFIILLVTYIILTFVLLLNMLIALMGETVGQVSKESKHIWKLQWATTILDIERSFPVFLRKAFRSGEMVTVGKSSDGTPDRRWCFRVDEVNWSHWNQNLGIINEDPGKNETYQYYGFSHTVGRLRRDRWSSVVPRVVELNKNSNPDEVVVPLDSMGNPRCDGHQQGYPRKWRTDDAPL
# Transient receptor potential cation channel subfamily A member 1 (Homo sapiens), sequence (O75762 whole entry): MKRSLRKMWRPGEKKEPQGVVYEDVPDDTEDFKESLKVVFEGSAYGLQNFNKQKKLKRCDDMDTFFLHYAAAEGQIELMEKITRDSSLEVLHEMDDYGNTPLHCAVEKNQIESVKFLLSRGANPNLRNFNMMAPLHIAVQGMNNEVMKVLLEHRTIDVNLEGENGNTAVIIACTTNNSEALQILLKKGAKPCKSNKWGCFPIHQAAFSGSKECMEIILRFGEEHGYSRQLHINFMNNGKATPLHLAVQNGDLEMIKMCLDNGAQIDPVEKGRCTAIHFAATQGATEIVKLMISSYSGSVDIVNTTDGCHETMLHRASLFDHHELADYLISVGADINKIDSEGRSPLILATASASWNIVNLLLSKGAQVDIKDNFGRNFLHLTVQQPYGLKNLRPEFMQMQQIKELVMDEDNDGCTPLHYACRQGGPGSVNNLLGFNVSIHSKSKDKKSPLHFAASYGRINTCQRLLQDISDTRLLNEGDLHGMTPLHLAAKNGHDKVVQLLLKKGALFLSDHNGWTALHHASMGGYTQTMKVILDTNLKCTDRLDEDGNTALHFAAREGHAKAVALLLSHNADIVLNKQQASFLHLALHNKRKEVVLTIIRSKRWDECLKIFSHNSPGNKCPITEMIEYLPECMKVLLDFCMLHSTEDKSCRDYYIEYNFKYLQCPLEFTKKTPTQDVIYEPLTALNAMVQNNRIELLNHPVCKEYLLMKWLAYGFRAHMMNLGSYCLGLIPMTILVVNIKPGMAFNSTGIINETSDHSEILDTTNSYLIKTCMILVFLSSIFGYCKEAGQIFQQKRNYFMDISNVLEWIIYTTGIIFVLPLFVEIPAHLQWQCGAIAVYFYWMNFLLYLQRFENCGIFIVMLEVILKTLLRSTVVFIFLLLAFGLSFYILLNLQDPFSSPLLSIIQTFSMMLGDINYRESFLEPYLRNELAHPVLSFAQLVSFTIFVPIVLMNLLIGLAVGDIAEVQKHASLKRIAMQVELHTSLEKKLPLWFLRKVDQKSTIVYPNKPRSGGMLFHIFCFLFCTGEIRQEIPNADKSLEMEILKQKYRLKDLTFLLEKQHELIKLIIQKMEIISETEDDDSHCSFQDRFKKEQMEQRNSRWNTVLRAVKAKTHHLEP
SMILES,IC50 [1],other results
O=C(Nc1ccc(C(F)(F)F)cc1)N1CCC2(CCc3cc(F)cc(Cl)c3O2)CC1,457 nM,–
O=C(Nc1nc(C(F)(F)F)cs1)N1CCC2(CCc3cccc(Cl)c3O2)CC1,266 nM,–
O=C(Nc1ccc(C(F)(F)F)cc1)N1CCC2(CCc3ccccc3O2)CC1,281 nM,–
N#Cc1ccc(NC(=O)N2CCC3(CCc4cccc(Cl)c4O3)CC2)cc1,544 nM,–
Oc1cc2c(cc1O)CN(C(=S)NCCc1ccc(Cl)cc1)CCC2 [CAPSAZEPINE],–,IC50 [6]: 2600 nM; IC50 [7]: 18000 nM; Efficacy [8]: 18%; Efficacy [9]: 24%; Efficacy [10]: 41%; Efficacy [11]: 44%
O=C(Nc1ccc(C(F)(F)F)cc1)N1CCC2(CC1)CC(O)c1cccc(F)c1O2 (racemic),90.1 nM,–
O=C(Nc1nc2ccc(F)cc2s1)N1CCC2(CCc3cccc(Cl)c3O2)CC1,113 nM,–

# The next lines start with results.
IC50 [1],SMILES,other results
107 nM,O=C1CC2(CCN(C(=O)Nc3ccc(OC(F)(F)F)cc3)CC2)Oc2c(Br)cccc21,–
295 nM,O=C1CC2(CCN(C(=O)Nc3ccc(C(F)(F)F)cc3)CC2)Oc2c(F)cccc21,–
16.6 nM,O=C(Nc1ccc(OC(F)(F)F)cc1)N1CCC2(CC1)C[C@@H](O)c1cccc(Br)c1O2,inhibition [2]: 1.6%; inhibition [3]: 16.3%; inhibition [4]: 16.8%; IC50 [5]: > 1000 nM
13.3 nM,O=C(Nc1ccc(OC(F)(F)F)cc1)N1CCC2(CC1)CC(O)c1cccc(Cl)c1O2 (racemic),–
9.5 nM,O=C(Nc1ccc(OC(F)(F)F)cc1)N1CCC2(CC1)C[C@@H](O)c1cccc(F)c1O2,inhibition [2]: 7.8%; inhibition [3]: 12.5%; inhibition [4]: 26.4%; IC50 [5]: 842 nM
97.3 nM,O=C(Nc1ccc(C(F)(F)F)cc1)N1CCC2(CCc3cccc(F)c3O2)CC1,–
22.5 nM,O=C(Nc1ccc(OC(F)(F)F)cc1)N1CCC2(CC1)CC(O)c1cccc(F)c1O2 (racemic),–
44.5 nM,O=C(Nc1ccc(C(F)(F)F)cc1)N1CCC2(CC1)CC(O)c1cccc(Br)c1O2 (racemic),–
230 nM,O=C1CC2(CCN(C(=O)Nc3ccc(C(F)(F)F)cc3)CC2)Oc2c(Cl)cccc21,–
